PRMT1 inh = PRMT1 (human) inhibition, primary screen; Q99873; recombinant PRMT1, activity-based probe fluorescence polarization; inhibition, % at 2.79 µM; hit rate 1.3% among 370,000; AID 652257;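 active means inhibition above about 21% made by adding two undisclosed values, limit read from the data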
TDP2 inh = TDP2 (human) inhibition, absorbance primary screen; O95551; recombinant TDP2, T5PNP hydrolysis, p-nitrophenol absorbance 415 nm; inhibition, % at 12.8 µM; hit rate 0.34% among 370,000; AID 720702;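 active means inhibition above the mean of all tested compounds plus 3 SD, set per campaign, cut at about 25% in these data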;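 further: 0% = DMSO with enzyme and 100% = buffer with substrate but no TDP2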
Target sequence (O95551 whole entry, looked up): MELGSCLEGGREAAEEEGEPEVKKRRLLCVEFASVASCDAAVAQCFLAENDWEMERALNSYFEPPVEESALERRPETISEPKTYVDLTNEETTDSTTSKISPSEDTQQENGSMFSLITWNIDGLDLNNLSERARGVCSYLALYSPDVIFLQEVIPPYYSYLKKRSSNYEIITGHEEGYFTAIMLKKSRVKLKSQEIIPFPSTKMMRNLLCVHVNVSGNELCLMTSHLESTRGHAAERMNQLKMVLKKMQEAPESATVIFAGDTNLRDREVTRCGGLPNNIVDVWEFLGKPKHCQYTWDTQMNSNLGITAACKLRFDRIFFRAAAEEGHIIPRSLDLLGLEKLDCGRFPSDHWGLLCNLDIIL
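Evaluation: % inhibition relative to enzyme-containing and enzyme-free wells. Material: recombinant human TDP2. Benchmarks: enzyme-free and DMSO wells. Timing: enzyme reaction with compound for 2 h at 37 °C. Compound dosing: 12.8 µM only. Measured by: p-Nitrophenol epi absorbance. Reagent: T5PNP substrate at 5 mM, a TopII-DNA adduct mimic. Replication: single well per compound.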
PAD4 FP inh = inhibitors of human PAD4 | recombinant PAD4, RCA probe fluorescence polarization | inhibition, % at 6.36 µM | hit rate 0.41% among 330,000;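 active means percent inhibition above a cutoff equal to the mean of all tested compounds plus 3 SD, cut at about 15% in these data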;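 further: 0% = PAD4 with RCA probe and DMSO and 100% = probe without PAD4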
CTSL1 counter = cathepsin L1 inhibition, PFM18AAP counter-screen; recombinant F. hepatica cathepsin L1, Z-Leu-Arg-MCA fluorescence; inhibition, % at 5.96 µM; hit rate 0.49% among 300,000; AID 1906;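 active means inhibition above the mean of all tested compounds plus 3 SD, set per screening campaign, cut at about 17% in these data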;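 further: 0% = plate median of test compound wells and 100% = 1 µM Z-Phe-Ala-diazomethylketone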
GSTO1 counter = counter-screen for RBBP9 inhibitors: inhibitors of human GSTO1. P78417. recombinant GSTO1, activity-based probe fluorescence polarization. inhibition, % at 5.96 µM. hit rate 1.1% among 300,000. AID 1974;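 active means inhibition above the campaign mean inhibition plus 3 SD, cut at about 35% in these data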;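 further: 0% = GSTO1-1 with DMSO and 100% = wells lacking GSTO1-1 enzyme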
TDP2 inh conf = human TDP2 inhibition, confirmation | shares compounds with TDP2 inh | recombinant human TDP2, absorbance read-out | inhibition, % at 12.8 µM | hit rate 22% among 1,100; in the data active means inhibition above about 25%;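 further: 0% = vehicle with enzyme and 100% = no enzyme buffer only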
* marks the source's active call; other numbers are inactive results; / = no result shown. Shown are actives, neighbours in structure and some others; about 2.5% of the full set was active somewhere.

SMILES	PRMT1 inh	TDP2 inh	PAD4 FP inh	CTSL1 counter	GSTO1 counter	TDP2 inh conf
COC1CCCCC1NCCc1ccccc1 (centres undefined)	-0.5	25.9*	0.1	-0.2	6.9	-2.2
COc1cc(/C=C2\C(=O)NC(=O)N(c3ccccc3)C2=O)c([N+](=O)[O-])cc1OC	4.5	24.9*	/	/	/	9.2
C=C1C(=O)O[C@H]2[C@H]1[C@H](OC(=O)CC(=O)O[C@@H]1C[C@@H](C)[C@@H]3C=CC(=O)[C@@]3(C)[C@H]3OC(=O)C(=C)[C@H]13)C[C@@H](C)[C@H]1C=CC(=O)[C@]12C	4.7	1.5	-5.2	1.0	6.9	/
CC1=CC(=O)OC2CC3OC4C[C@@H](C)C5OC6CC7O[C@]8(C)C/C=C\C9OC%10CC%11OC(CC(C)C%12OCCO%12)CC(O)[C@]%11(C)OC%10CC9OC8C[C@]7(C)O[C@]6(C)CCC5OC4C[C@]3(C)OC12 (some centres undefined)	/	/	-0.2	/	/	/
NNc1n[nH]c(=S)n1N	16.4	32.9*	-2.6	2.4	31.4	-4.7
CN=C(SCc1ccccc1)c1c(O)n(C)c(=O)n(C)c1=O	1.0	12.9	-8.0	0.2	11.8	/
CSc1ncc(/C=C2/C(=O)NC(=O)N(C)C2=O)cn1	8.9	4.4	-4.9	-2.1	-5.7	/
CN1CCN(c2ccc([N+](=O)[O-])c3no[n+]([O-])c23)CC1	112.0*	24.6*	-10.2	17.5*	46.7*	26.4*

Assay outcomes as filed in PubChem BioAssay.
